Source: PubChem BioAssay
Compounds with a hit are over-represented: about 2.8% of the library has one in this group of screens.
NPY-Y1 PAM-ag – potentiates or activates human NPY-Y1 receptor; P25929; NPY-Y1 expressing cells, potentiator/agonist activation; activation, % at 3.6 µM; actives 0.37% (n = 220,000); AID 1304; in the data active = activation above about 33%, passing the limit was not always enough;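 also: cells stimulated with NPY at EC10 then isoproterenol at EC100; 0% = low agonist plus stimulus and 100% = saturating agonist plus stimulus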
Target sequence (P25929 whole entry, looked up): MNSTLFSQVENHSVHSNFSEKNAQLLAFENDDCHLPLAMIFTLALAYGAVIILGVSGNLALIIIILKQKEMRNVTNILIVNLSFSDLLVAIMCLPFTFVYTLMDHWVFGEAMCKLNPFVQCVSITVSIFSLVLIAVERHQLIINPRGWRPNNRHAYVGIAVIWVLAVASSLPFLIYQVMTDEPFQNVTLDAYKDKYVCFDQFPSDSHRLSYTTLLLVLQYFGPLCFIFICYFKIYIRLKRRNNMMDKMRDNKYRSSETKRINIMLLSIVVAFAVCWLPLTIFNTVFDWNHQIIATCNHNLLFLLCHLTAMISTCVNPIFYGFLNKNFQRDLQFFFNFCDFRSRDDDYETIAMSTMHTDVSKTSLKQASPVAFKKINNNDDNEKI
NPY Y1 blocker – blocks the human neuropeptide Y Y1 receptor; actives 1% (n = 200,000); P25929; AID 1040; HEK293-CNG Y1 cells, membrane potential fluorescence; NPY at EC95, then isoproterenol; inhibition, % at 3.6 µM;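 active = inhibition above the campaign mean inhibition of all tested compounds plus 3 SD, cut at about 20% in these data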;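 also: 0% = DMSO wells given NPY plus isoproterenol and 100% = isoproterenol alone without NPY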
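Assay system: HEK293 Y1/CNG channel cell line; Doses: single compound dose of 3.6 µM, 0.4% DMSO; Timing: dye 3 h, compound 60 min room temperature, stimulation 45 min; Technique: Membrane-potential fluorescent dye readout; Measure: % inhibition of NPY effect.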
NPY-Y2 PAM-ag – potentiates or activates human NPY-Y2 receptor; P49146; cells expressing NPY-Y2, potentiator/agonist read-out; activation, % at 3.6 µM; actives 0.45% (n = 220,000); AID 1359; in the data active = activation above about 27%;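 also: cells stimulated with NPY near EC25 plus isoproterenol at EC100; 0% = vehicle plus submaximal agonist and 100% = vehicle plus saturating agonist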
NPY Y2 blocker – NPY-Y2 (human) receptor antagonism. NPY-Y2 expressing cells, antagonist mode. P49146. actives 0.99% (n = 140,000). inhibition, % at 2.7 µM; in the data active = inhibition above about 17%;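 also: 0% = vehicle with agonist challenge and 100% = reference antagonist with challenge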
PGE2 EP2 inh – EP2 receptor (human) inhibition; P43116; C6 glioma cells expressing human EP2, cAMP TR-FRET; cells stimulated with saturating PGE2; inhibition, % at 25 µM; actives 0.52% (n = 260,000); AID 1422;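 active = percent inhibition above 40 after rounding to a whole number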;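 also: rat C6 glioma host cells with rolipram phosphodiesterase inhibitor present; the protocol text gives 20 µM as final concentration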
EP2 modulator – modulates human prostaglandin E2 receptor EP2 signaling | induction, % at 25 µM | EP2-expressing cells, cAMP HTRF FRET, PGE2 co-stimulation | P43116 | actives 0.83% (n = 260,000) | AID 940;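 active = compounds whose cAMP rise, as percent of the full-agonist control response, exceeds 60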;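 also: rat C6 glioma line stably carrying human EP2 under a CMV promoter; the protocol text gives 20 µM as final concentration; 100% = response of wells given 1 µM PGE2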
* hit, by the source's call; x = no result shown.

SMILES	NPY-Y1 PAM-ag	NPY Y1 blocker	NPY-Y2 PAM-ag	NPY Y2 blocker	PGE2 EP2 inh	EP2 modulator
CCc1[nH]c2ccc(C(=O)N3CCC(C(C)=O)(c4ccccc4)CC3)cc2c1C	x	x	x	x	5	-58
CCCCn1c(C)c(C(=O)OCC)c2c(CN3CCOCC3)c(O)ccc21	-59	33*	-32	34*	9	9
Cc1ccc(N2C(=O)NC(=O)/C(=C\C=C\c3ccco3)C2=O)cc1C	10	-3	5	1	88*	-95
Cc1ccc(NC(=O)CN2C3CCC2CC(O)(c2ccco2)C3)cc1F (stereo not given)	x	x	x	x	x	-71
C[C@H](Br)CN(C[C@H](C)Br)c1ccc2c(c1)Cc1ccccc1-2	x	x	x	x	57*	-27
CN(CCC(=O)O)C1=Nc2ccc(Cl)cc2C(c2ccccc2)=[N+]([O-])C1	x	x	x	x	50*	14
C=CCN1C(=O)CN=C(c2ccc(F)cc2)c2c1sc1c2CCCC1	x	x	x	x	3	65*
CN1C2CC3C[C@H]1C(O3)C2O (stereo not given in full)	x	x	x	x	14	-5
O=C1NC(=O)C(=Cc2ccc(Br)s2)C(=O)N1	x	x	x	x	115*	-92
NS(=O)(=O)c1ccc(-c2ccc([As](=O)(O)O)cc2)cc1	x	x	x	x	45*	19
COc1cccc(C2(O)CCNCC2)c1	x	x	x	x	10	-6
O=P(Nc1ccccc1)(Oc1ccccc1)Oc1ccccc1	20	x	19	x	6	10
C[C@]12CC[C@@H]3[C@H](CCC4=CC(=O)CC[C@]43C)[C@]1(O)CC[C@@]2(O)C(=O)CO	x	x	x	x	55*	-3
C[C@]12CCC3C(CC[C@H]4C[C@@H](O)CC[C@]34C)C1CCC2=O (stereo not given in full)	x	x	x	x	42*	-37
CN(C(=O)CNC(=O)OCc1ccccc1)c1ccc(Br)cc1C(=O)c1ccccc1Cl	-41	23*	-19	18*	11	35
CCNC(=O)C1OC(n2cnc3c(N)ncnc32)C(O)C1O (stereo not given)	-98	127*	-25	138*	2	x
COc1ccc(C2=NCC(=O)N(CC(=O)NCc3cccs3)c3sc4c(c32)CCCC4)cc1	x	x	x	x	5	-52
CC(Oc1ccc(-c2ccccc2)cc1)C(=O)O (stereo not given)	2	25*	-28	5	9	1
Cc1c([C@@H](C)[C@H]2NC[C@H](C)C[C@@H]2O)ccc2c1C[C@@H]1[C@@H]2CC=C2C[C@@H](O)CC[C@@]21C	x	x	x	x	43*	8
CCN(CCNc1ccc([N+](=O)[O-])c2cccnc12)S(=O)(=O)c1ccccc1	61*	-5	70*	6	8	13
O=C(CN1C(=O)CN=C(c2ccc(Cl)cc2)c2c1sc1c2CCCC1)NCc1ccco1	x	x	x	x	27	-33
CCc1nc(N2CCNCC2)c(C#N)c2c1CSC(C)(C)C2	92*	-12	89*	3	x	-2
COc1cccc(CN2CCN(C(=O)Cc3n[nH]c(=O)c4ccccc34)[C@@H](C)C2)c1	x	x	x	x	x	4
CC(C)[C@]1(O)[C@@H](OC(=O)c2ccc[nH]2)[C@@]2(O)[C@@]3(C)C[C@]4(O)O[C@@]5([C@H](O)[C@@H](C)CC[C@@]35O)[C@@]2(O)[C@@]41C	x	x	x	x	51*	6
COC(=O)[C@@H]1c2cc3c(c(O)c2[C@@H](O)C[C@]1(C)O)C(=O)c1c(O)cc2c(c1C3=O)O[C@H]1O[C@]2(C)[C@@H](O)[C@H](N(C)C)[C@H]1O	x	x	x	x	49*	19
SMILES	NPY-Y1 PAM-ag	NPY Y1 blocker	NPY-Y2 PAM-ag	NPY Y2 blocker	PGE2 EP2 inh	EP2 modulator
C[C@H]1CC[C@]2(NC1)O[C@H]1C[C@H]3[C@H]4CC=C5C[C@@H](O)CC[C@]5(C)[C@@H]4CC[C@]3(C)[C@H]1[C@@H]2C	x	x	x	x	58*	7
CC1(C)CC(=N[N-]C(N)=[SH+])CC(C)(C)N1.CC1(C)CC(=N[N-]C(N)=[SH+])CC(C)(C)N1.[Ni]	x	x	x	x	51*	-6
CN(C/N=C(\N)N[N+](=O)[O-])S(=O)(=O)c1ccccc1	25	-5	10	x	3	-3
Cc1cc[c]([Sb]2[O][C@H]([C@H](O)[C@H](O)C(=O)O)[C@@H](CO)[O]2)cc1	x	x	x	x	49*	19
C#CC1(O)CCC2C3CCC4=CC(=O)CCC4(C)C3CCC21C (stereo not given)	x	x	x	x	19	-11
CC1CCN(C2CCNCC2)CC1	x	x	x	x	4	-31
Nc1ccc(Cl)cc1C(=O)c1ccccc1	-3	0	1	x	4	51
C[C@@H]1[C@H]2C=C[C@@H]1[C@H](c1c3ccc(=O)c(O)c-3oc3c(O)c(O)ccc13)[C@@H]2C(=O)O	x	x	x	x	45*	-10
CC12CCC(=O)C=C1CCC1C2CCC2(C)C(O)CCC12 (stereo not given)	4	1	-5	2	10	4
O=C(O)C(Oc1nc(=S)[nH]c(=S)[nH]1)(c1ccc(Cl)cc1)c1ccc(Cl)cc1	x	x	x	x	50*	9
Cc1cc(C)c(O)c(CN2C3CCC2CC(O)(c2ccccc2F)C3)c1 (stereo not given)	x	x	x	x	4	4
CCCN1CCC[C@@H]2Cc3[nH]ncc3C[C@H]21	x	x	x	x	17	-7
Cc1ccc(S(=O)ON2CCC(C(=O)O)(c3ccccc3)CC2)cc1 (stereo not given)	x	x	x	x	45*	20
CC1CCC(NC(=O)CN2C3CCC2CC(O)(c2ccco2)C3)CC1 (stereo not given)	x	x	x	x	x	-32
Cc1ccccc1C(=O)NC(Oc1ccccc1)C(Cl)(Cl)Cl (stereo not given)	-20	11	6	3	5	63*
O=C1NC(=O)N(Cc2ccccc2)C(=O)/C1=C\C=C\c1ccco1	-6	6	3	x	63*	-65
